Key:
Cavia porcellus [1] = assay: In vivo index of cardiac contractility using paced guinea pig model; type: functional
Method in brief: (§1)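 Guinea pig paced in vivo model. Hemodynamics recorded in normal sinus rhythm; ERP measured during brief pacing at baseline and 10 min after dosing. Bolus of 1 mL/kg via left ventricular catheter for doses <10 mg/kg; higher doses infused over 1 min. Cumulative dosing every 15 min up to the maximally tolerated dose (dP/dt reduced >50%). ED20 (ERP +20 ms) and dP/dt20 (20% drop in LV pressure-rise rate) derived by linear regression of individual dose-response curves.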

Cavia porcellus [2] = assay: Effective dose in vivo for cardiac refractoriness (ERP) using paced guinea pig model; type: functional; method in brief: as §1
[3] = target: Sodium channel protein type 5 subunit alpha (cardiac sodium channel) (Rattus norvegicus, UniProt P15389); assay: in vitro; conditions: sodium channel from cardiac myocytes, probe [3H]batrachotoxin ([3H]BTX)
Chain of Sodium channel protein type 5 subunit alpha (cardiac sodium channel) (P15389 whole entry): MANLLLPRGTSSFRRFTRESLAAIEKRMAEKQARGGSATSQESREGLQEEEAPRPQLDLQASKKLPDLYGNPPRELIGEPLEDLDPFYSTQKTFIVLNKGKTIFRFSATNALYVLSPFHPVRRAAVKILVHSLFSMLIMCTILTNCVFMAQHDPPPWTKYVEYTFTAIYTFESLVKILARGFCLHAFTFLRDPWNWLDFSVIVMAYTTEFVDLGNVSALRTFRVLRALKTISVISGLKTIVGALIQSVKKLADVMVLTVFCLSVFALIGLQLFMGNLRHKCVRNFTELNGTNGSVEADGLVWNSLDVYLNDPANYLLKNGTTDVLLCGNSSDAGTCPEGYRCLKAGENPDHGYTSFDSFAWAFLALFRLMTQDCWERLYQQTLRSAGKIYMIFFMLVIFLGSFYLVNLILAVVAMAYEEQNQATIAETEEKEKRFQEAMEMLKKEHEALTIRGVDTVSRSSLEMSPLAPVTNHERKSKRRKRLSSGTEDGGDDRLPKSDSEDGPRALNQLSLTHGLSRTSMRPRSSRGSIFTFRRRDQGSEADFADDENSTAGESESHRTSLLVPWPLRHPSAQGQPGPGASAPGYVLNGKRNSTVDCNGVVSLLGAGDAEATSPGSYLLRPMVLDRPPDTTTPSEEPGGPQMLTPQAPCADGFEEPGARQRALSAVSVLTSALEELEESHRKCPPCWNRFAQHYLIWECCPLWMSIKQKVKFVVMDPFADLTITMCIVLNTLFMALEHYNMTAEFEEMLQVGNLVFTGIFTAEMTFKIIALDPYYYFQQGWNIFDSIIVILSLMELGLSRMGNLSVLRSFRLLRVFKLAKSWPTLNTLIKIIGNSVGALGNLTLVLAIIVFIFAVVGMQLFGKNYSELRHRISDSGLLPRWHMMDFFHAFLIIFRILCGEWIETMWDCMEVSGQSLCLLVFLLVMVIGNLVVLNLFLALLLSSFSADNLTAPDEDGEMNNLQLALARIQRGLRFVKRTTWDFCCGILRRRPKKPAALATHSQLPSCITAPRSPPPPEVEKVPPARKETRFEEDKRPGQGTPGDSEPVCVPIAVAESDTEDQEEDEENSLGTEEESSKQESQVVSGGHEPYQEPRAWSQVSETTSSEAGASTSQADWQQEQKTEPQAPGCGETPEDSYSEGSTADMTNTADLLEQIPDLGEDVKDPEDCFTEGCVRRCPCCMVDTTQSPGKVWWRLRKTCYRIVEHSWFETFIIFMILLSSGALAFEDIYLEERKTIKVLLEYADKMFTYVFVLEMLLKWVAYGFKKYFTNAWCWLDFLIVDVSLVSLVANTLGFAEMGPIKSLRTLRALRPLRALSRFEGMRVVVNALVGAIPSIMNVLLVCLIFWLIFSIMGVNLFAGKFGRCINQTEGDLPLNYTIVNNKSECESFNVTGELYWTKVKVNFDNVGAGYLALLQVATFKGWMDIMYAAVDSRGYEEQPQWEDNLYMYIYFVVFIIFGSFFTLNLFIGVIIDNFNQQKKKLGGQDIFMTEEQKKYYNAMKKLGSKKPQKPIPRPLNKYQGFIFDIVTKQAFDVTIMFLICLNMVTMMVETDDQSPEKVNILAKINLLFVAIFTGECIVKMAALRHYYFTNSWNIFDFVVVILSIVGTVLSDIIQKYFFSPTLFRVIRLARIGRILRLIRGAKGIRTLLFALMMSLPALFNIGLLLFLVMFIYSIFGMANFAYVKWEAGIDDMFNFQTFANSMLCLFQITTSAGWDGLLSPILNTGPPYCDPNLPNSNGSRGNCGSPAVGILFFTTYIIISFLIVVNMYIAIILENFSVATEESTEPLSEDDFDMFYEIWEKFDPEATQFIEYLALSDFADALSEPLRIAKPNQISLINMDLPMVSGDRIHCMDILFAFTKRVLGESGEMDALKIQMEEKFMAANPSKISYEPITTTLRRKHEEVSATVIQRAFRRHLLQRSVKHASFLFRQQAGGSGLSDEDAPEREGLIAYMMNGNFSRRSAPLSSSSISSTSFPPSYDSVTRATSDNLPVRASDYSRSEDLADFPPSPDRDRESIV

Canis familiaris = assay: Minimal effective dose that resulted in significant reduction in PVC frequency in conscious dogs by po administration after 24 hours of coronary artery ligation; type: functional; conditions: Canis lupus familiaris, read-out: MED
Method in brief: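 Dogs (8.0–19.1 kg) underwent LAD occlusion under halothane anesthesia with Holter electrodes. 24 h after occlusion, animals with PVCs exceeding 50% of heart rate were dosed orally by gavage with agent in water (n = 4 per group). Holter recorded 1 h before and 12–24 h after dosing.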

Cavia porcellus [4] = assay: Minimal effective dose that resulted in significant delay in the onset of arrhythmias in guinea pig with iv administration of aconitine hydrochloride; type: functional; conditions: read-out: MED
Method in brief: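 Guinea pigs (n = 6 per dose, parallel groups) received agent or saline iv (1 mL/kg) 10 min before a lethal aconitine hydrochloride challenge (34 μg/kg iv). Times to first PVC, sustained VT and VF (>15 s) were recorded and compared with concurrent controls by one-way ANOVA. MED taken from an ascending semilogarithmic dose escalation as the dose giving significant delay in arrhythmia onset.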

Felis catus [5] = assay: Effective refractory period (ERP) after iv administration to anesthetized, acutely infarcted cats at x mg/kg; type: functional
Method in brief: (§2)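 Anesthetized cats given a slow iv bolus, with single-stage LAD occlusion 10 min later. Stimulating current raised until fibrillation; three baseline sequences about 15 min apart. Pacing repeated every 15 min for 2 h after occlusion, then every 30 min, for 5 h in total. Values are the mean maximum change over 5 h in VFT (mamps) or ERP (ms); cardioversion at 14–50 J.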

Felis catus [6] = assay: Ventricular fribrillation threshold (VFT) after iv administration to anesthetized, acutely infarcted cats at 0.3 mg/kg; type: functional, Heart; method in brief: as §2
Felis catus [7] = assay: Ventricular fribrillation threshold (VFT) after iv administration to anesthetized, acutely infarcted cats at 1 mg/kg; type: functional, Heart; method in brief: as §2

Row | Structure (SMILES) | dP/dt20 (Cavia porcellus [1]) [mg/kg] | ED20 (Cavia porcellus [2]) [mg/kg] | inhibition at 10 µM [3] [%] | minimal effective dose (Canis familiaris) [mg/kg] | minimal effective dose (Cavia porcellus [4]) [mg/kg] | ERP (Felis catus [5]) [ms] | VFT (Felis catus [6]) [mA] | VFT (Felis catus [7]) [mA]
1 | CCC1=NC(c2ccccc2)c2ccccc2C(c2ccccc2)N1C (stereo unspecified) | 0.01 | > 20 | 97 |  |  |  |  | 
2 | CC(C)C1=NC(C)(c2ccccc2)c2ccccc2CN1C (stereo unspecified) | 0.7 | 0.8 | 50 |  |  |  |  | 
3 | CCC1=NC(c2ccccc2)c2ccc3ccccc3c2CN1C (stereo unspecified) | 0.06 | 0.3 | 98 |  |  |  |  | 
4 | CN1C=NC(c2ccccc2)c2ccccc2C1 (stereo unspecified) | 0.9 | 1.4 | 68 |  |  |  |  | 
5 | CCC1=NC(Cc2ccccc2)c2ccccc2CN1C (stereo unspecified) | 0.2 | 0.2 | 84 |  |  |  |  | 
6 | CN1Cc2ccccc2C(c2ccc(Cl)cc2)N=C1CCc1ccccc1 (stereo unspecified) | 0.2 | 0.2 | 96 |  |  |  |  | 
7 | CC1=NC(c2ccccc2)c2ccccc2CN1C (stereo unspecified) | 0.9 | 1.2 | 52 |  |  |  |  | 
8 | CN(C)CC1=NC(C)(c2ccccc2)c2ccccc2CN1C (stereo unspecified) | 0.02 | 0.8 | 57 |  |  |  |  | 
9 | CCOC(=O)CC1=NC(C)(c2ccccc2)c2ccccc2CN1C (stereo unspecified) | 0.007 | 0.3 | 79 |  |  |  |  | 
10 | CCN(CC)CC1=NC(C)(c2ccccc2)c2ccccc2CN1C.Cl (stereo unspecified) | 0.01 | > 20 | 90 |  |  |  |  | 
11 | CCCCC1=NC(c2ccccc2)c2ccccc2CN1C.Cl (stereo unspecified) | 0.1 | 0.1 | 83 |  |  |  |  | 
12 | CN1Cc2ccccc2C(c2ccccc2)N=C1CCCc1ccccc1.Cl (stereo unspecified) | 0.12 | 0.2 | 100 |  |  |  |  | 
13 | CCC1=NCc2ccccc2C(c2ccccc2)N1Cc1ccccc1.Cl (stereo unspecified) | 0.3 | > 3 | 97 |  |  |  |  | 
14 | COc1ccc(CCC2=NC(c3ccccc3)c3ccccc3CN2C)cc1.Cl (stereo unspecified) | 0.66 | 0.1 | 91 |  |  |  |  | 
15 | COc1ccc(C2N=C(CCc3ccccc3)N(C)Cc3ccccc32)cc1.Cl (stereo unspecified) | 0.1 | 0.1 | 95 |  |  |  |  | 
16 | COc1ccc(OCC2=NC(c3ccccc3)c3ccccc3CN2C)cc1.Cl (stereo unspecified) | 0.48 | 0.1 | 98 |  |  |  |  | 
17 | CN1Cc2ccccc2C(c2ccccc2)N=C1COc1ccccc1.Cl (stereo unspecified) |  | 0.3 | 98 |  |  |  |  | 
18 | CN1Cc2ccccc2C(c2ccccc2)N=C1N1CCOCC1.Cl (stereo unspecified) | 0.4 | 0.6 | 49 |  |  |  |  | 
19 | CCCCCC1=NC(c2ccccc2)c2ccccc2CN1C.Cl (stereo unspecified) | 0.08 | 0.1 | 95 |  |  |  |  | 
20 | CCCC1=NC(c2ccccc2)c2ccccc2CN1C.Cl (stereo unspecified) | 0.8 | 0.4 | 72 |  |  |  |  | 
21 | CN1Cc2ccccc2C(c2ccccc2)N=C1N.Cl (stereo unspecified) | 1 | 1.7 | 91 |  |  |  |  | 
22 | CCCCCCCCC1=NC(c2ccccc2)c2ccccc2CN1C.Cl (stereo unspecified) | 0.1 | 0.2 | 81 |  |  |  |  | 
23 | CN1Cc2ccccc2C(c2ccccc2)N=C1Cc1ccccc1.Cl (stereo unspecified) | 0.15 | 0.3 | 95 |  |  |  |  | 
24 | CCC1=NC(c2ccccc2)c2ccccc2CN1Cc1ccccc1.Cl (stereo unspecified) | 0.2 | 1 | 98 |  |  |  |  | 
25 | CCC1=NC(c2ccccc2)c2ccccc2CN1C(C)C.Cl (stereo unspecified) | 0.15 | 0.2 | 87 |  |  |  |  | 
26 | CCC1=NC(c2ccccc2)c2ccccc2CN1.Cl (stereo unspecified) | 0.2 | 1.1 | 84 |  |  |  |  | 
27 | CN1Cc2ccccc2C(c2ccccc2)N=C1CCC1CCCCC1.Cl (stereo unspecified) | 0.66 | 0.1 | 98 |  |  |  |  | 

Row | Structure (SMILES) | dP/dt20 (Cavia porcellus [1]) [mg/kg] | ED20 (Cavia porcellus [2]) [mg/kg] | inhibition at 10 µM [3] [%] | minimal effective dose (Canis familiaris) [mg/kg] | minimal effective dose (Cavia porcellus [4]) [mg/kg] | ERP (Felis catus [5]) [ms] | VFT (Felis catus [6]) [mA] | VFT (Felis catus [7]) [mA]
28 | CCC1=N[C@@H](c2ccccc2)c2ccccc2CN1C.Cl | 0.09 | 7.1 | 45 | > 10 | 3 |  |  | 
29 | CN1Cc2ccccc2[C@@H](c2ccccc2)N=C1CCc1ccccc1.Cl | 0.03 | 0.03 |  | 3 | 0.1 | 13 | 37 | 
30 | CCOC(=O)C1(c2ccccc2)N=C(CC)N(C)Cc2ccccc21.O=C(O)/C=C/C(=O)O (stereo unspecified) | 0.1 | 0.4 | 56 | 3 | < 3 | 47 | 84 | 
31 | CC1=NC(C)(c2ccccc2)c2ccccc2CN1C.O=C(O)/C=C/C(=O)O (stereo unspecified) | 0.9 | 0.8 | 71 |  |  |  |  | 
32 | CN1Cc2ccccc2C(Cc2ccccc2)N=C1CCc1ccccc1.O=C(O)/C=C/C(=O)O (stereo unspecified) | 0.04 | 0.2 | 97 |  |  |  |  | 
33 | CN1Cc2ccccc2C(c2ccccc2)N=C1CN1CCCCC1.O=C(O)/C=C/C(=O)O (stereo unspecified) | 0.002 | 0.4 | 94 |  |  |  |  | 
34 | CN1CCN(CC2=NC(c3ccccc3)c3ccccc3CN2C)CC1.O=C(O)/C=C/C(=O)O (stereo unspecified) | 0.1 | 0.4 | 38 |  |  |  |  | 
35 | CN1Cc2ccccc2C(c2ccccc2)N=C1CN1CCOCC1.O=C(O)/C=C/C(=O)O (stereo unspecified) | 0.11 | 0.25 | 57 |  |  |  |  | 
36 | CCC1=NC(C(C)=O)(c2ccccc2)c2ccccc2CN1C.O=C(O)/C=C/C(=O)O (stereo unspecified) | 0.45 | 0.9 | 28 |  |  |  |  | 
37 | CN(C)CC1=NC(c2ccccc2)c2ccccc2CN1C.O=C(O)/C=C/C(=O)O (stereo unspecified) |  | 0.6 | 44 |  |  |  |  | 
38 | CCN(CC)CCNC1=NC(c2ccccc2)c2ccccc2CN1C.O=C(O)/C=C/C(=O)O (stereo unspecified) | 0.9 | 0.7 | 98 |  |  |  |  | 
39 | CN1Cc2ccccc2C(c2ccccc2)N=C1CCc1ccc(Cl)cc1.O=C(O)/C=C/C(=O)O (stereo unspecified) | 0.85 | 0.1 | 97 | 3 | 3 | 45 |  | 93
40 | CN1Cc2ccccc2C(C)(c2ccccc2)N=C1CCc1ccccc1 (stereo unspecified) | 0.9 | 0.34 | 97 |  |  |  |  | 
41 | CN1Cc2ccccc2C(c2ccccc2)N=C1COc1ccc(Cl)cc1 (stereo unspecified) | 0.17 | 0.2 | 100 |  |  |  |  | 
42 | CN1Cc2ccccc2C(c2ccccc2)N=C1N1CCCC1 (stereo unspecified) |  | 0.2 | 100 |  |  |  |  | 
43 | CN1Cc2ccccc2C(C)(c2ccccc2)N=C1CN1CCOCC1 (stereo unspecified) | 0.1 | 2.4 | 51 |  |  |  |  | 
44 | CN1Cc2ccccc2C(C)(c2ccccc2)N=C1CC(O)c1ccccc1 (stereo unspecified) | 0.1 | 0.1 | 92 | 10 | < 3 |  |  | 
45 | CCC1=NC(COC)(c2ccccc2)c2ccccc2CN1C (stereo unspecified) | 0.1 | 2.5 | 45 |  |  |  |  | 
46 | CCC1=NC(c2cccc3ccccc23)c2ccccc2CN1C (stereo unspecified) | 0.2 | 0.6 | 94 |  |  |  |  | 
47 | CCC1=NC(CC)(c2ccccc2)c2ccccc2CN1C (stereo unspecified) | 0.1 | 0.2 | 78 |  |  |  |  | 
48 | CN1Cc2ccccc2C(C)(c2ccccc2)N=C1CCl (stereo unspecified) | 0.002 | 0.4 | 82 |  |  |  |  | 
49 | CN1Cc2ccccc2C(c2ccccc2)N=C1c1ccccc1 (stereo unspecified) | 1.1 | 0.3 | 85 |  |  |  |  | 
50 | COc1ccc(C(=O)Nc2ccccc2CCC2CCCCN2C)cc1 (stereo unspecified) [ENCAINIDE] | 0.003 | 0.7 | 55 |  |  |  |  | 
51 | CCN(CC)CC(=O)Nc1c(C)cccc1C [LIDOCAINE] | 4.3 | 8 | 10 |  |  |  |  | 
52 | C=C[C@H]1CN2CC[C@H]1C[C@@H]2[C@@H](O)c1ccnc2ccc(OC)cc12 [QUINIDINE] | 2.5 | 7.2 | 68 | 30 | 1 |  |  | 
53 | CCN(CC)CCNC(=O)c1ccc(NS(C)(=O)=O)cc1 [SEMATILIDE] | 18.7 | 1.9 | 0 |  |  |  |  | 
54 | CC(C)NCC(O)c1ccc(NS(C)(=O)=O)cc1 (stereo unspecified) [SOTALOL] | 1.9 | 1.3 | 0 |  |  |  |  | 

From ChEMBL document CHEMBL1126878, “4,5-Dihydro-1-phenyl-1H-2,4-benzodiazepines: novel antiarrhythmic agents” (J Med Chem, 1993)
